The term IC50 denotes the concentration that gives 50% inhibition.

One test addresses T1, Liver carboxylesterase (Sus scrofa, UniProt Q29550).
T1 sequence (Q29550 whole entry): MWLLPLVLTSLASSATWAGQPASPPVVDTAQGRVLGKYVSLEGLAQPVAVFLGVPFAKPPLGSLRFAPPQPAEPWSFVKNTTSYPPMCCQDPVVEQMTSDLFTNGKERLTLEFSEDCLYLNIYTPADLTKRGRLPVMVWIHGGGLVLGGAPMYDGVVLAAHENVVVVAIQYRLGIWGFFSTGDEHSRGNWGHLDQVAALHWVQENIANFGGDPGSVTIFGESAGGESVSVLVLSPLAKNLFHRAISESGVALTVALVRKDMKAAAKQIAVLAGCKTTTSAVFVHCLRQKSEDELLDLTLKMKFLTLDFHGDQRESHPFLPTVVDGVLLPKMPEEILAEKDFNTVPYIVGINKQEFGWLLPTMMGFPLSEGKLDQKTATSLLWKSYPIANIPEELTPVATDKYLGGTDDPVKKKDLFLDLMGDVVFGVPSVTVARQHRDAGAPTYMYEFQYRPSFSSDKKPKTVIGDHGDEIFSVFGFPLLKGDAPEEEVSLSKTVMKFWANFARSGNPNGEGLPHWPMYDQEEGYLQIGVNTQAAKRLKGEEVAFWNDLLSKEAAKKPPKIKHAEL
Briefly: In vitro inhibition of porcine carboxylesterase.

In a further test the target is T2, Acylcarnitine hydrolase (Mus musculus, UniProt Q91WG0).
T2 sequence (Q91WG0 whole entry): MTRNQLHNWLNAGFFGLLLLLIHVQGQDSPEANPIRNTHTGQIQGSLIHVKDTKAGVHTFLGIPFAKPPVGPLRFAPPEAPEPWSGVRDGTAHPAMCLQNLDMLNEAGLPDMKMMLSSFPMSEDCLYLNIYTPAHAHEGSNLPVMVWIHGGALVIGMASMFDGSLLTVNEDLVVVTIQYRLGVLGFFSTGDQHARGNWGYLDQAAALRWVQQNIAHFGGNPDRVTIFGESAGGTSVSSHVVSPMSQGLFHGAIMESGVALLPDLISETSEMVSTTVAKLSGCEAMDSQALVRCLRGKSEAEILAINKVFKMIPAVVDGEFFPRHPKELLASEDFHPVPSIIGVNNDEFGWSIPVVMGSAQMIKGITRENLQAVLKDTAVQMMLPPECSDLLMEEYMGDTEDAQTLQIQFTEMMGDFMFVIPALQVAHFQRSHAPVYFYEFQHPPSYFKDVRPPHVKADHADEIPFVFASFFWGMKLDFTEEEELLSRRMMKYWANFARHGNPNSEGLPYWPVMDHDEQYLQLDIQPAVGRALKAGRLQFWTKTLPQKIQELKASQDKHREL
Briefly: Inhibition of carboxylesterase in murine liver microsomes. On the set-up: species or system Microsome. In a few lines: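 Liver microsomes from male Swiss-Webster mice (differential centrifugation, 100000g pellets), solubilized in 1% n-octyl-β-D-glucopyranoside, then dialyzed 48 h at 4 °C to remove it; 0.88 μg protein per well. Assay in 0.1 M sodium phosphate pH 7.4 at 30 °C: 5 min inhibitor preincubation (ethanol ≤1%), 0.5 mM p-nitrophenyl acetate, 405 nm.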
On the technique in general: Liver microsomes are vesicles of endoplasmic reticulum, rich in cytochrome P450 enzymes.

In the next test the target is T3, Cocaine esterase (Homo sapiens, UniProt O00748).
T3 sequence (O00748 whole entry): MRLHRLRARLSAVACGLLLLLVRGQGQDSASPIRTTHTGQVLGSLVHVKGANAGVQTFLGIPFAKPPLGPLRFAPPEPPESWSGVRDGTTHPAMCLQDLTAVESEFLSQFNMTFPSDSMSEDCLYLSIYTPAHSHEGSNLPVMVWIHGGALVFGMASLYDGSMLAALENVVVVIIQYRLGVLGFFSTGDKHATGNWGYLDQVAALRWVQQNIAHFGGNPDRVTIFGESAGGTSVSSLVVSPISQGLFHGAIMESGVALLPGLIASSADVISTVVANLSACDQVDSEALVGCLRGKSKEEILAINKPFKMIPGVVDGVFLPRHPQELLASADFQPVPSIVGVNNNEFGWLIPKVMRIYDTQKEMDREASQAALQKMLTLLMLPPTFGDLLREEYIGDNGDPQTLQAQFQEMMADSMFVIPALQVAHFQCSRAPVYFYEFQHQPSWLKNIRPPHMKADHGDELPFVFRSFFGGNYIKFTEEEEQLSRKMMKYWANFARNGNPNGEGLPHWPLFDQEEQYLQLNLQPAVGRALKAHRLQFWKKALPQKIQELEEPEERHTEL
The test is described as follows: In vitro inhibition of carboxylesterase in human liver microsomes. On the set-up: species or system Microsome.

On to `CCCCCC/C=C/C(=O)C(F)(F)F`, for which the half-inhibitory concentration (IC50) on Liver carboxylesterase is 6460 µM; against Acylcarnitine hydrolase, 14800 µM.
On the same counts, the results for `CCCCCC[Se]CC(C)=O` are 155 µM and 302 µM.
In the case of `CCCCCC[Se](=O)CC(C)=O` (stereo not given), the “-Log IC50” value at Cocaine esterase was found to be 5.69. Further, the IC50 was 9.33 µM at Liver carboxylesterase and 15.8 µM against Acylcarnitine hydrolase.
As to `CCCCCC[Se](=O)(=O)CC(C)=O`, half-maximal inhibition on Acylcarnitine hydrolase (IC50) required 112 µM.
In the case of `CCCCCCS(=O)(=O)CC(C)=O`, the IC50 on Liver carboxylesterase was 110 µM; at Acylcarnitine hydrolase it was 479 µM.
`CCCCCCCCC(=O)C(F)F`: the “-Log IC50” value on Cocaine esterase was found to be 5.3. For the same compound, the IC50 against Liver carboxylesterase is 24.5 µM; against Acylcarnitine hydrolase, 44.7 µM.
On the same counts, the results for `CCCCCCCCC(=O)C(F)(F)F` are 5.36, 21.4 µM and 38 µM.
As for `CCCCCCCC(F)(F)C(=O)C(F)(F)F`, the IC50 against Liver carboxylesterase was 0.115 µM; on Acylcarnitine hydrolase, 0.162 µM.
The like results for `CCCCCCNCC(=O)C(F)(F)F` were, in that order, 0.017 µM and 0.0224 µM.
Regarding `CCCCCCSCC(C)=O`, the figures for the IC50 on Liver carboxylesterase and against Acylcarnitine hydrolase were 977 µM and 955 µM, respectively.
On the same counts, the results for `CCCCCC[Se]CC(=O)C(F)(F)F` are 0.38 µM and 0.575 µM.
On to `CCCCCCOCC(C)=O`, for which the IC50 at Liver carboxylesterase was 257 µM; against Acylcarnitine hydrolase, 427 µM.
Regarding `CCCCCCCCC(=O)CF`, the “-Log IC50” value on Cocaine esterase was 3.85. The IC50 at Liver carboxylesterase is 851 µM; at Acylcarnitine hydrolase, 1780 µM.
As to `CCCCCC[S+]([O-])CC(=O)C(F)(F)F` (stereo not given), the “-Log IC50” value on Cocaine esterase amounted to 6.51. In addition, the IC50 is 0.17 µM at Liver carboxylesterase and 0.447 µM at Acylcarnitine hydrolase.
For `CCCCCC[Se](=O)(=O)CC(=O)C(F)(F)F`, the IC50 at Liver carboxylesterase is 0.0105 µM; against Acylcarnitine hydrolase, 0.0132 µM.
`CCCCCC[Se](=O)CC(=O)C(F)(F)F` (stereo not given): the IC50 is 0.000457 µM against Liver carboxylesterase and 0.000501 µM at Acylcarnitine hydrolase.
On the same counts, the results for `CCCCCCS(=O)(=O)CC(=O)C(F)(F)F` are 0.676 µM and 0.447 µM.
The like results for `CCCCCCC#CC(=O)C(F)(F)F` were, in that order, 955 µM and 2040 µM.
The like results for `CCCCCCOCC(=O)C(F)(F)F` were, in that order, 0.0437 µM and 0.12 µM.
As for `CCCCCCSCC(=O)C(F)(F)F`, the figures for the IC50 against Liver carboxylesterase and against Acylcarnitine hydrolase were 0.00832 µM and 0.0126 µM, respectively.
Take `CCCCCCCCC(C)=O` [2-DECANONE]: 67600 µM corresponded to half-maximal inhibition on Liver carboxylesterase (IC50).

Values taken from ChEMBL document CHEMBL1135680, “Use of ab initio calculations to predict the biological potency of carboxylesterase inhibitors” (J Med Chem, 2002).
